Compound activity deposited in PubChem by The Scripps Research Institute Molecular Screening Center.
GalR3 antag: blocks the human galanin receptor 3. O60755. HEK293 GalR3-CNG cAMP membrane potential fluorescence; galR3 body fused to GalR1 C-terminus. inhibition, % at 3 µM. 360,000 compounds, 0.44% hits. AID 651719;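 active = inhibition above the screen-wide average plus 3 SD, cut at about 13% in these data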;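 note: forskolin and galanin both at EC90 stimulate the cells; cAMP rise reported by CNG channel membrane potential dye signal; 0% = forskolin plus galanin with DMSO and 100% = forskolin alone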
Rin1-Abl PPI inh: human Rin1-Abl interaction inhibition | 360,000 compounds, 0.4% hits | TR-FRET Rin1/Abl binding, biochemical | P00519+Q13671 | inhibition, % at 7.35 µM | AID 588664; in the data active = inhibition above about 5%, passing the limit was not always enough
ARFGAP1 inhibitor: rat ARFGAP1 inhibition; Q62848; Arfgap1-stimulated ARF1 GTP hydrolysis, GDP FP detection; inhibition, % at 16.5 µM; 360,000 compounds, 0.26% hits; AID 651572;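 active = inhibition above a per-plate limit, mean inhibition of low control wells plus 3 SD, cut at about 25% in these data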;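 note: 0% = DMSO wells with enzyme and 100% = wells lacking Arfgap1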
Target sequence (Q62848 1-136 limits assumed): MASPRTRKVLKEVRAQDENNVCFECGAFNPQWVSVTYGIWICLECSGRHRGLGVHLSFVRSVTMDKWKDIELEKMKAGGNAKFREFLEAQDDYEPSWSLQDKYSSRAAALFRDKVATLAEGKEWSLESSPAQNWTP
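Material: rat Arfgap1 catalytic domain, aa 1-136; also added: human ARF1(Δ1-17)-GTP substrate; compound dosing: one concentration, 16.5 µM, DMSO 1.26%; incubation: GTP hydrolysis reaction 2 h at 25 °C; measured by: Tracer-displacement fluorescence polarization with EDTA stop, 620/688 nm; evaluation: % inhibition from polarization; repeats: one replicate per compound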
ASAP1 inh: blocks human ASAP1-stimulated Arf1 GTP hydrolysis | AID 624377 | GDP FP detection | Q9ULH1 | 360,000 compounds, 0.19% hits | inhibition, % at 16.5 µM; in the data active = inhibition above about 25%;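 note: 0% = vehicle with enzyme and substrate and 100% = no enzyme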
Target sequence (Q9ULH1 325-724 limits assumed): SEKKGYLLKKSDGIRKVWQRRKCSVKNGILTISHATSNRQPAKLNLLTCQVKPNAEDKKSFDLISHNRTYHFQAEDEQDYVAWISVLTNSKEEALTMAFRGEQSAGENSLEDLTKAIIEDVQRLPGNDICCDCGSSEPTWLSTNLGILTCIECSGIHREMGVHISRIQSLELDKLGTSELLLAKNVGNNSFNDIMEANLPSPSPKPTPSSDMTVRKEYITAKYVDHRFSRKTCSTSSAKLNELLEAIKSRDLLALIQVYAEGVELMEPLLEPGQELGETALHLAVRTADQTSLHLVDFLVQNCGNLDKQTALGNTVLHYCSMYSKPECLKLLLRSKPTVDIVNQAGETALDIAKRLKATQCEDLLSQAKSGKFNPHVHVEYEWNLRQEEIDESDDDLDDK
ASAP1 inh confirm: ASAP1 inhibition confirmed. shares compounds with ASAP1 inh. ASAP1-stimulated Arf1 GTPase, GDP fluorescence polarization. inhibition, % at 16.5 µM. 620 compounds, 37% hits;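 active = mean inhibition over triplicates exceeds the hit threshold derived for the earlier primary screening run, cut at about 25% in these data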
* marks the source's active call; other numbers are inactive results. Only some compounds are listed: those with a hit (about 1.2% of all), similar ones and a draw of the others.

Results for O=C(C(=O)N1CCC(CNC(=O)C2COc3ccccc3O2)CC1)c1cccs1 (stereo not given) ?
GalR3 antag: -7; ARFGAP1 inhibitor: 1; ASAP1 inh: 1

What do the screens show for `COc1cc2sc(-c3ccc(S(C)(=O)=O)cc3)c(C#CCO)c2cc1OC`?
GalR3 antag: 2; Rin1-Abl PPI inh: 3; ARFGAP1 inhibitor: 15; ASAP1 inh: 30*; ASAP1 inh confirm: 8

How did Cc1ccc(Cl)cc1Nc1nc(-c2sc(NC(=O)C(C)(C)C)nc2C)cs1 do in these assays?
GalR3 antag: -7; Rin1-Abl PPI inh: 5; ARFGAP1 inhibitor: 1; ASAP1 inh: 25*; ASAP1 inh confirm: 10

What do the screens show for `Cc1ccc2cc(CCNC(=O)C3CCCC3)c(=O)[nH]c2c1`?
GalR3 antag: -2; Rin1-Abl PPI inh: 1; ARFGAP1 inhibitor: -1; ASAP1 inh: 1

What do the screens show for `C=CCn1c(C)cc(-c2csc(NC)n2)c1C`?
GalR3 antag: -2; Rin1-Abl PPI inh: -4; ARFGAP1 inhibitor: 0; ASAP1 inh: 26*; ASAP1 inh confirm: 5

What do the screens show for `Cc1nc2ccccc2n1Cc1ccccc1`?
GalR3 antag: -11; Rin1-Abl PPI inh: 1; ARFGAP1 inhibitor: 1; ASAP1 inh: 1

Results for COCCN1C(=O)Cc2c1nc(N)c1c(N)nc(N3CCN(c4ccc(F)cc4)CC3)c(C#N)c21 ?
GalR3 antag: -3; Rin1-Abl PPI inh: -3; ARFGAP1 inhibitor: 3; ASAP1 inh: 1

How did O=[N+]([O-])c1cc(CN2CCN(c3cccc(C(F)(F)F)c3)CC2)c2cccnc2c1O do in these assays?
GalR3 antag: -11; ARFGAP1 inhibitor: 5; ASAP1 inh: -12

Results for Cc1ccc(C)c(C(=O)c2ccccc2NC(=O)c2ccccn2)c1 ?
GalR3 antag: -10; Rin1-Abl PPI inh: 1; ARFGAP1 inhibitor: -17; ASAP1 inh: 6

Results for CNc1ccc(/C=C(\CCC(=O)O)c2nc3ccccc3s2)cc1[N+](=O)[O-] ?
GalR3 antag: -2; Rin1-Abl PPI inh: -1; ARFGAP1 inhibitor: 2; ASAP1 inh: 30*; ASAP1 inh confirm: 52*

How did COc1ccc(C(=O)N/N=C/c2cn[nH]c2-c2ccc(OC)cc2OC)cc1 do in these assays?
GalR3 antag: 3; Rin1-Abl PPI inh: -4; ARFGAP1 inhibitor: 4; ASAP1 inh: 29*; ASAP1 inh confirm: 19

Results for COc1ccc2oc(=O)c(-c3csc(Nc4cccc(O)c4)n3)cc2c1 ?
GalR3 antag: -2; Rin1-Abl PPI inh: -1; ARFGAP1 inhibitor: 17; ASAP1 inh: 32*; ASAP1 inh confirm: 48*

What do the screens show for `Nc1nc2c(ncn2[C@@H]2O[C@H](C(=O)N[C@@H](Cc3ccccc3)C(=O)NCC3CCCCC3)[C@@H](O)[C@H]2O)c(=O)[nH]1`?
GalR3 antag: -2; ARFGAP1 inhibitor: -2; ASAP1 inh: -3

What do the screens show for `COc1ccc2cc(C(=O)Nc3ccc(F)cc3)sc(=O)c2c1OC`?
GalR3 antag: -1; Rin1-Abl PPI inh: -5; ARFGAP1 inhibitor: -5; ASAP1 inh: 26*; ASAP1 inh confirm: 22

How did CC(C)(C)c1nc(N2CCN(C(=O)c3ccco3)CC2)c2nnn(Cc3ccccc3)c2n1 do in these assays?
GalR3 antag: -2; Rin1-Abl PPI inh: 0; ARFGAP1 inhibitor: 14; ASAP1 inh: 49*; ASAP1 inh confirm: 3

How did CC(=O)N1CCN(c2ccc(N3CCN(C(C)=O)[C@@H](C)C3)c(C)c2)[C@@H](C)C1 do in these assays?
GalR3 antag: -6; ARFGAP1 inhibitor: -8; ASAP1 inh: -7

What do the screens show for `COC1=C(Br)C(=O)c2nc(C)ccc2C1=O`?
GalR3 antag: -4; Rin1-Abl PPI inh: 1; ARFGAP1 inhibitor: 5; ASAP1 inh: 27*; ASAP1 inh confirm: 4

What do the screens show for `COc1ccc(C2=Nc3ccccc3NC(=O)C2N(CCc2ccccc2)C(=O)c2cccs2)cc1` (stereo not given)?
GalR3 antag: -4; Rin1-Abl PPI inh: 0; ARFGAP1 inhibitor: 7; ASAP1 inh: 27*; ASAP1 inh confirm: -1

How did COC(=O)c1cc2c(c3c4cc(C)ccc4n(S(=O)(=O)c4ccc(C)cc4)c13)C(=O)N(Cc1ccccc1OC)C2 do in these assays?
GalR3 antag: -6; ARFGAP1 inhibitor: 7; ASAP1 inh: 5

Results for O=C1c2ccccc2C(=O)C1c1ccc(Cl)cc1 ?
GalR3 antag: -1; Rin1-Abl PPI inh: -4; ARFGAP1 inhibitor: -10; ASAP1 inh: -13

What do the screens show for `CC(C)n1c(-c2ccc(C(C)(C)C)cc2)n[nH]c1=S`?
GalR3 antag: -5; Rin1-Abl PPI inh: 0; ARFGAP1 inhibitor: 13; ASAP1 inh: 26*; ASAP1 inh confirm: 6

How did COc1cc(-c2c(C#N)c(N)nc(SCc3ccncc3)c2C#N)cc(OC)c1OC do in these assays?
Rin1-Abl PPI inh: -3

Results for O=C(COC(=O)c1ccccn1)Nc1ccc2c(c1)OCO2 ?
GalR3 antag: -3; Rin1-Abl PPI inh: 3; ARFGAP1 inhibitor: 12; ASAP1 inh: 9

What do the screens show for `COCc1[nH]nc2c1C(c1ccccc1)NC2=O` (stereo not given)?
GalR3 antag: 2; ARFGAP1 inhibitor: -2; ASAP1 inh: 5

Results for Cc1ccccc1S(=O)(=O)Oc1ccc2ccc(O)cc2c1 ?
GalR3 antag: -9; Rin1-Abl PPI inh: -1; ARFGAP1 inhibitor: 6; ASAP1 inh: 27*; ASAP1 inh confirm: 17

How did COc1ccc(Cn2ccnc2SCC(=O)Nc2ccccc2OC)cc1 do in these assays?
GalR3 antag: -1; Rin1-Abl PPI inh: -2; ARFGAP1 inhibitor: -4; ASAP1 inh: 26*; ASAP1 inh confirm: 10

What do the screens show for `COc1ccc(C(=O)NC(C)c2ccc(-n3ccnc3)cc2)cc1[N+](=O)[O-]` (stereo not given)?
GalR3 antag: -2; Rin1-Abl PPI inh: 1; ARFGAP1 inhibitor: -4; ASAP1 inh: 25*; ASAP1 inh confirm: 12

How did C[C@@H]1ON(C)[C@H]2C[C@H]3c4[nH]c5c(-c6cc(Cl)cc(Cl)c6)cccc5c4CCN3C(=O)[C@@H]12 do in these assays?
GalR3 antag: -5; ARFGAP1 inhibitor: 3; ASAP1 inh: 8

Results for COC(=O)COc1ccc2c(c1)O/C(=C\c1cccc([N+](=O)[O-])c1)C2=O ?
GalR3 antag: -7; Rin1-Abl PPI inh: -2; ARFGAP1 inhibitor: 7; ASAP1 inh: -5

How did Cc1ccc2c(CC(=O)N3CCN(c4ccccc4)CC3)coc2c1 do in these assays?
GalR3 antag: 4; Rin1-Abl PPI inh: 2; ARFGAP1 inhibitor: 3; ASAP1 inh: 25*; ASAP1 inh confirm: 1
